{
  "source": "paper PMC4229023",
  "about": "(Biomacromolecules, 2014)",
  "key": {"[1]": {"test": "Maximum tolerated dose study", "type": "in vivo, CD-1 mice", "procedure,_shortened": "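Body weight and survival were checked daily for 2 weeks. MTD was taken as the highest dose causing neither more than 15% body-weight loss nor any death within 2 weeks.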"}, "Plasma pharmacokinetics": {"test": "Plasma pharmacokinetics", "type": "in vivo", "settings": "5 mg DOX/kg i.v., female BALB/c mice"}, "[2]": {"tested_on": "4T1.2 mouse breast cancer cell line", "test": "MTT cytotoxicity", "type": "cell-based", "settings": "4T1.2 cells"}, "[3]": {"tested_on": "HCT-116 human colon carcinoma cell line", "test": "MTT cytotoxicity", "type": "cell-based", "settings": "HCT-116 cells"}, "PC-3 xenografts": {"tested_on": "PC-3 xenografts", "settings": "cited from earlier work"}},
  "data": [
    {"smiles": "COc1cccc2c1C(=O)c1c(O)c3c(c(O)c1C2=O)C[C@@](O)(C(=O)CO)C[C@@H]3O[C@H]1C[C@H](N)[C@H](O)[C@H](C)O1", "note": "[DOX, Doxorubicin]", "values": [
      {"measurement": "tolerability", "setting": "[1]; 10 mg/kg DOX", "result": "well tolerated"},
      {"measurement": "decrease in the body weight", "setting": "[1]; 15 mg DOX/kg", "result": "> 15", "unit": "%"},
      {"measurement": "Animal death", "setting": "[1]; 15 mg DOX/kg i.v., n = 4, listed as free DOX", "result": "death of all treated mice"},
      {"measurement": "maximum tolerated dose (MTD)", "setting": "[1]; DOX dose, single i.v. dose, female CD-1 mice, 2 weeks", "result": "~10", "unit": "mg/kg"},
      {"measurement": "Cmax", "setting": "Plasma pharmacokinetics", "result": 3.59, "unit": "µg/mL"},
      {"measurement": "Vd", "setting": "Plasma pharmacokinetics", "result": 7.34, "unit": "L/kg"},
      {"measurement": "T1/2", "setting": "Plasma pharmacokinetics; noncompartmental", "result": 1.74, "unit": "h"},
      {"measurement": "AUC0-inf", "setting": "Plasma pharmacokinetics; plasma", "result": 3.43, "unit": "µg·h/mL"}
    ]},
    {"smiles": "CC(C)=CCC/C(C)=C/CC/C(C)=C/CSc1ccccc1C(=O)O", "note": "[FTS, S-trans, trans-farnesylthiosalicylic acid]", "values": [
      {"measurement": "cytotoxicity of drug-free carriers and FTS", "setting": "[2]", "result": "inhibited the tumor cell growth in a concentration-dependent manner"},
      {"measurement": "cytotoxicity of drug-free carriers and FTS", "setting": "[3]", "result": "inhibited the tumor cell growth in a concentration-dependent manner"}
    ]},
    {"smiles": "CCCCCCCCCCCCCCCCCCN1C(=CC=CC=CC2=[N+](CCCCCCCCCCCCCCCCCC)c3ccccc3C2(C)C)C(C)(C)c2ccccc21.[O-][Cl+3]([O-])([O-])[O-]", "note": "[free DiD dye, 1,1′-dioctadecyl-3,3,3′,3′-tetramethylindodicarbocyanine perchlorate]", "values": [
      {"measurement": "tumor accumulation (NIRF imaging)", "setting": "PC-3 xenografts", "result": "No obvious tumor accumulation"}
    ]}
  ]
}
